pIC50: −log10 of the molar value. The source made the active and inactive calls.
Legend:
Staphylococcus aureus [1] = assay: Antimicrobial activity against methicillin-resistant Staphylococcus aureus BK2529 assessed as concentration required for minimum inhibition of BRP-resistant subpopulation growth by Etest; format: functional
In short: (§1)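 Etest (manufacturer's method) and population analysis: overnight cultures serially diluted and plated on TSA with increasing oxacillin or BPR, CFU counted after 48 h at 37°C. Colonies from subpopulations growing at high oxacillin or BPR were picked, restreaked on antibiotic-free TSA for three passages, then retested by population analysis.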

Staphylococcus aureus [2] = assay: Antimicrobial activity against methicillin-resistant Staphylococcus aureus COL by Etest; format: functional; in short: as §1
Staphylococcus aureus [3] = assay: Antimicrobial activity against methicillin-resistant Staphylococcus aureus HAR22 assessed as concentration required for minimum inhibition of oxacillin-resistant subpopulation growth by Etest; format: functional; in short: as §1
Staphylococcus aureus [4] = assay: Antimicrobial activity against methicillin-resistant Staphylococcus aureus BK2529 assessed as concentration required for bacterial subpopulation growth; format: functional; in short: as §1
Staphylococcus aureus [5] = assay: Antimicrobial activity against methicillin-resistant Staphylococcus aureus USA300 assessed as concentration required for minimum inhibition of oxacillin-resistant subpopulation growth by Etest; format: functional; in short: as §1
Staphylococcus aureus [6] = assay: Antimicrobial activity against methicillin-resistant Staphylococcus aureus E2125 by Etest; format: functional; in short: as §1
Staphylococcus aureus [7] = assay: Antimicrobial activity against methicillin-resistant Staphylococcus aureus BK2464 assessed as concentration required for minimum inhibition of BRP-resistant subpopulation growth by Etest; format: functional; in short: as §1
Staphylococcus aureus [8] = assay: Antimicrobial activity against methicillin-resistant Staphylococcus aureus HPV107 assessed as concentration required for minimum inhibition of BRP-resistant subpopulation growth by Etest; format: functional; in short: as §1
Staphylococcus aureus [9] = assay: Antimicrobial activity against methicillin-resistant Staphylococcus aureus HAR24 assessed as concentration required for bacterial subpopulation growth; format: functional; in short: as §1
Staphylococcus aureus [10] = assay: Antimicrobial activity against methicillin-resistant Staphylococcus aureus E2125 assessed as concentration required for minimum inhibition of BRP-resistant subpopulation growth by Etest; format: functional; in short: as §1
Staphylococcus aureus [11] = assay: Antimicrobial activity against methicillin-resistant Staphylococcus aureus HDE288 assessed as concentration required for bacterial subpopulation growth; format: functional; in short: as §1
MecA = target: T1, MecA (Staphylococcus aureus, UniProt Q7DHH4); assay: Inhibition of methicillin-resistant Staphylococcus aureus COL PBP2a by competitive assay; set-up: species or system Staphylococcus aureus subsp. aureus COL
T1 sequence (Q7DHH4 whole entry): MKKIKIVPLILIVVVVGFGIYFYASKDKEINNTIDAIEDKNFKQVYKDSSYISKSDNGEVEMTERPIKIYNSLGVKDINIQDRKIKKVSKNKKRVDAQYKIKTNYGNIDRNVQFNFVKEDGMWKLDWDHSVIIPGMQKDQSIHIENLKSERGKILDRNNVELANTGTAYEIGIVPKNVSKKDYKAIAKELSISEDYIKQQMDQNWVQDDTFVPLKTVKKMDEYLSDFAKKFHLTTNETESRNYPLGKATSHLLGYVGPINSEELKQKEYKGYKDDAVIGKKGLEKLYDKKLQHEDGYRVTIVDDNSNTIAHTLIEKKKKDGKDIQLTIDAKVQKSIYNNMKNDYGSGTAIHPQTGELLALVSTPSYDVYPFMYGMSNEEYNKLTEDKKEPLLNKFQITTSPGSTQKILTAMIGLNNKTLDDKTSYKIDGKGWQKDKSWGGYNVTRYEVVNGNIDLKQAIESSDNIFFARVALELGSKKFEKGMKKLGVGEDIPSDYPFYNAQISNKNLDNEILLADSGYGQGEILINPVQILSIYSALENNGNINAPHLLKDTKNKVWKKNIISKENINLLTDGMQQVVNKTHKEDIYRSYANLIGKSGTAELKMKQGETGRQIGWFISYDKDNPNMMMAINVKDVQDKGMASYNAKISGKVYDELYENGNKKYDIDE
In short: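 Purified soluble PBP 2A (mecA expressed in E. coli, 97% pure) at 0.8 µM, preincubated with drug 30 min at 30°C. Then 20 µM Bocillin FL added for 10 min at 37°C, quenched with SDS-PAGE buffer and boiled. Drug range 0.5–20 µM; for IC50, BPR 0.5–200 µM or oxacillin 5–6,000 µM. Curve fitting.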

Staphylococcus aureus [12] = assay: Antimicrobial activity against methicillin-resistant Staphylococcus aureus HAR22 by Etest; format: functional; in short: as §1
Staphylococcus aureus [13] = assay: Antimicrobial activity against methicillin-resistant Staphylococcus aureus HU25 by Etest; format: functional; in short: as §1
Staphylococcus aureus [14] = assay: Antimicrobial activity against methicillin-resistant Staphylococcus aureus HPV107 by Etest; format: functional; in short: as §1
Staphylococcus aureus [15] = assay: Antimicrobial activity against methicillin-resistant Staphylococcus aureus COL assessed as concentration required for minimum inhibition of BRP-resistant subpopulation growth; format: functional; in short: as §1
Staphylococcus aureus [16] = assay: Antimicrobial activity against methicillin-resistant Staphylococcus aureus HU25 assessed as concentration required for bacterial subpopulation growth; format: functional; in short: as §1
Staphylococcus aureus [17] = assay: Antimicrobial activity against methicillin-resistant Staphylococcus aureus BK2529 by Etest; format: functional; in short: as §1
Staphylococcus aureus [18] = assay: Antimicrobial activity against methicillin-resistant Staphylococcus aureus HDE288 assessed as concentration required for minimum inhibition of oxacillin-resistant subpopulation growth by Etest; format: functional; in short: as §1
Staphylococcus aureus [19] = assay: Antimicrobial activity against methicillin-resistant Staphylococcus aureus HU25 assessed as concentration required for minimum inhibition of BRP-resistant subpopulation growth; format: functional; in short: as §1
Staphylococcus aureus [20] = assay: Effect on cell wall composition of Staphylococcus aureus COL at 0.4 ug/ml by HPLC method; format: functional, organism-based
In short: (§2)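 Strain COL was grown in 1-liter cultures at 37°C to OD620 0.4, with or without drug at 0.4 µg/ml in the medium. Peptidoglycan was then purified and analysed by HPLC elution profile.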

Staphylococcus aureus [21] = assay: Antimicrobial activity against methicillin-resistant Staphylococcus aureus USA300 assessed as concentration required for minimum inhibition of BRP-resistant subpopulation growth; format: functional; in short: as §1
Staphylococcus aureus [22] = assay: Effect on cell wall composition of Staphylococcus aureus COL at 0.4 ug/ml after 100 mins by HPLC method; format: functional, organism-based; in short: as §2
Staphylococcus aureus [23] = assay: Antimicrobial activity against methicillin-resistant Staphylococcus aureus BK2464 assessed as concentration required for bacterial subpopulation growth; format: functional; in short: as §1
Staphylococcus aureus [24] = assay: Antimicrobial activity against methicillin-resistant Staphylococcus aureus HAR22 assessed as concentration required for minimum inhibition of BRP-resistant subpopulation growth; format: functional; in short: as §1
Staphylococcus aureus [25] = assay: Antimicrobial activity against methicillin-resistant Staphylococcus aureus HDE288 by Etest; format: functional; in short: as §1

Nc1nc(/C(=N/O)C(=O)N[C@@H]2C(=O)N3C(C(=O)O)=C(/C=C4\CCN([C@@H]5CCNC5)C4=O)CS[C@H]23)ns1 [CEFTOBIPROLE]
0.8 µg/mL: Activity (Staphylococcus aureus [3]) | MIC (Staphylococcus aureus [6]) | Activity (Staphylococcus aureus [8]) | MIC (Staphylococcus aureus [12]) | MIC (Staphylococcus aureus [14]) | Activity (Staphylococcus aureus [21]) | MIC (Staphylococcus aureus [25])
3 µg/mL: MIC (Staphylococcus aureus [2]) | Activity (Staphylococcus aureus [4]) | Activity (Staphylococcus aureus [7]) | Activity (Staphylococcus aureus [9]) | Activity (Staphylococcus aureus [11]) | MIC (Staphylococcus aureus [13]) | Activity (Staphylococcus aureus [15]) | Activity (Staphylococcus aureus [16]) | Activity (Staphylococcus aureus [19]) | Activity (Staphylococcus aureus [24])
1.5 µg/mL: Activity (Staphylococcus aureus [1]) | Activity (Staphylococcus aureus [5]) | Activity (Staphylococcus aureus [10]) | MIC (Staphylococcus aureus [17]) | Activity (Staphylococcus aureus [18]) | Activity (Staphylococcus aureus [23])
active: Activity (Staphylococcus aureus [20])
5.49: pIC50 (MecA)
inactive: Activity (Staphylococcus aureus [22])

Source: ChEMBL document CHEMBL1275462 (Antimicrob Agents Chemother, 2008)
